Measurements pooled from the literature.
Lines come from different studies, so protocols differ.
Target: Protein kinase C alpha type (PRKCA, Homo sapiens, UniProt P17252)

SMILES	effect on	action	method	concentration	measurement	value
CCN(CC)CCNC(=O)c1c(C)[nH]c(/C=C2\C(=O)Nc3ccc(F)cc32)c1C	enzyme activity	inhibitor	–	10 µM	inhibition	11%
COc1cc(Nc2cnc(C#N)c(O[C@H](C)CN(C)C)n2)ncc1-c1cnn(C)c1	enzyme activity	inhibitor	radiometric	1 µM	remaining activity	115%
O=C1NC(=O)c2cc(Nc3ccc(F)cc3)c(Nc3ccc(F)cc3)cc21	cell-free assay	–	–	0.5 µM	remaining signal	99.3%
Cc1cnc(NC2CCOCC2)nc1-n1cnc(C(=O)NC(CN)c2cc(F)cc(Cl)c2)c1 (stereo not shown)	enzyme activity	inhibitor	radiometric	1 µM	remaining activity	100%
COc1cc2ncnc(Nc3ccc(Oc4ccccc4)cc3C)c2cc1OC	enzyme activity	inhibitor	–	1 µM	inhibition	6%
FC(F)(F)Oc1cccc(-c2cnc3ccc(-c4ccncc4)nn23)c1	enzyme activity	inhibitor	radiometric	1 µM	activity vs control	96%
CC/C(=N\NC(=O)NCc1cccc(O)c1)c1ccc(O)c(C)c1O	enzyme activity	inhibitor	–	0.1 µM	inhibition	2.6%
CC(C)(C)c1nc2c(s1)c1nc(N)ncc1c1ccc(NS(=O)(=O)c3c(F)cccc3F)c(F)c12	enzyme activity	inhibitor	radiometric	1 µM	remaining activity	107%
Cc1ccc(-n2nc(C(C)(C)C)cc2NC(=O)Nc2ccc(OCCN3CCOCC3)c3ccccc23)cc1	enzyme activity	inhibitor	–	10 µM	inhibition	9%
Cc1ccc(C(=O)NCc2ccsc2)cc1C#Cc1cn(C(C)C)c2ncnc(N)c12	enzyme activity	inhibitor	–	1 µM	activity vs control	92%
O=C(Nc1cnn(-c2csc(C(=O)NC3COC3)c2)c1)Nc1c(F)cccc1Cl	enzyme activity	inhibitor	–	5 µM	remaining activity	90.7%
Cc1[nH]c(/C=C2\C(=O)Nc3ccc(F)cc32)c(C)c1C(=O)N[C@H]1CCN(C(=O)N(C)C)C1	enzyme activity	inhibitor	–	1 µM	remaining activity	106%
Oc1cccc(-c2nc(N3CCOCC3)c3oc4ncccc4c3n2)c1	enzyme activity	inhibitor	–	10 µM	remaining activity	93%
CCCOc1ccc(OC)c(F)c1C(=O)c1ccc(C(=O)N[C@@H]2CNC[C@H]2NC(=O)c2ccc3[nH]ncc3c2)cc1	enzyme activity	inhibitor	–	10 µM	remaining activity	92%
FC(F)c1nc2ccccc2n1-c1nc(N2CCOCC2)nc(N2CCOCC2)n1	enzyme activity	inhibitor	–	10 µM	remaining activity	86%
O=C(Nc1cnn(-c2csc(C(=O)NC3COC3)c2)c1)Nc1ccccc1Cl	enzyme activity	inhibitor	–	5 µM	remaining activity	101%
CCN(CC)CCNC(=O)c1c(C)[nH]c(/C=C2\C(=O)Nc3ccc(F)cc32)c1C	enzyme activity	inhibitor	–	0.1 µM	remaining activity	101%
CC(C)(O)[C@H]1CC[C@H](Nc2ccc3ncc(-c4cccc(C(F)(F)F)c4)n3n2)CC1	enzyme activity	inhibitor	–	1 µM	remaining activity	69.5%
CN(C)C[C@H]1CCn2c(c(C3=C(c4cn(C)c5ccccc45)C(=O)NC3=O)c3ccccc32)C1	cell-free assay	–	–	0.5 µM	remaining signal	2.58%
CCCS(=O)(=O)Nc1ccc(F)c(C(=O)c2c[nH]c3ncc(-c4ccc(Cl)cc4)cc23)c1F	enzyme activity	inhibitor	–	1 µM	inhibition	< 10%
N#CCCc1ccc2c(c1)-c1[nH]c3ccc([N+](=O)[O-])cc3c1CC(=O)N2	cell-free assay	–	–	0.5 µM	remaining signal	80.9%
O=C(CSc1nc2nccnc2c(=O)n1CCc1ccccc1)Nc1nccs1	enzyme activity	inhibitor	–	10 µM	inhibition	15%
